Test results published in ChEMBL document CHEMBL1139314, “Discovery and structure-activity relationships of 4-aminoquinazoline derivatives, a novel class of opioid receptor like-1 (ORL1) antagonists” (Bioorg Med Chem, 2009).
Calls of active or inactive are those of the source. No cut-off for these calls is given here.

Experiments:
[1] = Displacement of [3H]nociceptin from human ORL1 receptor expressed in CHO-K1 cells; assay type: cell-based
Method in brief: (§1)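 Competition binding used membranes from stably transfected CHO-K1 cells. The radioligand was leucyl-[3H]nociceptin for ORL1 and [3H]diprenorphine for mu, delta and kappa. Nonspecific binding was defined with unlabeled nociceptin (ORL1), naloxone (mu), naltrindole (delta) or naloxone benzoylhydrazone (kappa). Incubation was 1 h at 25 °C in 50 mM Tris-HCl pH 7.8 with 5 mM MgCl2, 1 mM EGTA and 0.1% BSA. Samples were filtered on PEI-soaked GF/B filters and counted. Ki was derived by Cheng–Prusoff.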

Mu-type opioid receptor [2] = target: Mu-type opioid receptor (Rattus norvegicus, UniProt P33535); experiment: Displacement of [3H]diprenorphine from rat mu opioid receptor expressed in CHO-K1 cells; assay type: cell-based; method in brief: as §1
[3] = Selectivity ratio of Ki for rat mu opioid receptor to Ki for human ORL1 receptor
Method in brief: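 Membranes came from CHO-K1 cells expressing rat mu opioid receptor ([3H]diprenorphine; naloxone defines nonspecific binding) or human ORL1 ([3H]nociceptin; unlabeled nociceptin). Ki values were calculated by Cheng–Prusoff.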

Mu-type opioid receptor [4] = target: Mu-type opioid receptor (Homo sapiens, UniProt P35372); experiment: Displacement of [3H]diprenorphine from human mu opioid receptor expressed in CHO-K1 cells; assay type: cell-based; method in brief: as §1
[5] = target: Delta-type opioid receptor (Rattus norvegicus, UniProt P33533); experiment: Displacement of [3H]diprenorphine from rat delta opioid receptor expressed in CHO-K1 cells; assay type: cell-based; method in brief: as §1
[6] = target: Kappa-type opioid receptor (Rattus norvegicus, UniProt P34975); experiment: Displacement of [3H]diprenorphine from rat kappa opioid receptor expressed in CHO-K1 cells; assay type: cell-based; method in brief: as §1
CHO-K1 = experiment: Antagonist activity at human ORL1 receptor expressed in CHO-K1 cells assessed as inhibition of forskolin-stimulated cAMP accumulation; assay type: functional, cell-based
Method in brief: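 CHO-K1 cells stably expressing human ORL1 were preincubated 5 min at 37 °C, 5% CO2, in Krebs-Henseleit solution (pH 7.4) with 0.5 mM IBMX. Forskolin (3 μM final) and test compound (1–1000 nM) were then added with or without nociceptin and incubated 10 min at 37 °C. Cells were lysed, and intracellular cAMP was measured by enzyme immunoassay the same day.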

[7] = Antagonist activity at human ORL1 receptor expressed in CHO-K1 cells assessed as inhibition of cAMP accumulation

Sequence of Kappa-type opioid receptor (P34975 whole entry): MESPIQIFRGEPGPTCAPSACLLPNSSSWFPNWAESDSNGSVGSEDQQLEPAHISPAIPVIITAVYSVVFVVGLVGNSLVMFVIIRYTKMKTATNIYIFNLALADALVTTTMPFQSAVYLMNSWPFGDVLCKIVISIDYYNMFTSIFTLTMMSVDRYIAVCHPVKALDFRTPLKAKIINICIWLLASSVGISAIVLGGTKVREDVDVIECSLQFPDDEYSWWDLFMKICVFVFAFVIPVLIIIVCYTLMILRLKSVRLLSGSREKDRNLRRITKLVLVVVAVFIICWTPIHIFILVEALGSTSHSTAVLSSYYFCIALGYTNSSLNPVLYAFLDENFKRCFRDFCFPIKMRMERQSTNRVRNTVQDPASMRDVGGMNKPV
Sequence of Mu-type opioid receptor (Rattus norvegicus, UniProt P33535) (P33535 whole entry): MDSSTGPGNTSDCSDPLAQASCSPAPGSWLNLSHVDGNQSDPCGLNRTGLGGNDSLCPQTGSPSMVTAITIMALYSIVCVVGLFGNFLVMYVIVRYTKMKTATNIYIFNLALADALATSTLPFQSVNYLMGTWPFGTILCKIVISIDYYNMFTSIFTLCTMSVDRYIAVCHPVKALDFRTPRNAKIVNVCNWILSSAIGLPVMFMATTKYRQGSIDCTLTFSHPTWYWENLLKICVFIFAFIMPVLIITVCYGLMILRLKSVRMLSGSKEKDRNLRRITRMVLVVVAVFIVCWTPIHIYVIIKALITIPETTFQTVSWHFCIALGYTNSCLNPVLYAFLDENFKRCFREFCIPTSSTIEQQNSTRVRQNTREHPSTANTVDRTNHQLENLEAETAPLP
Sequence of Delta-type opioid receptor (P33533 whole entry): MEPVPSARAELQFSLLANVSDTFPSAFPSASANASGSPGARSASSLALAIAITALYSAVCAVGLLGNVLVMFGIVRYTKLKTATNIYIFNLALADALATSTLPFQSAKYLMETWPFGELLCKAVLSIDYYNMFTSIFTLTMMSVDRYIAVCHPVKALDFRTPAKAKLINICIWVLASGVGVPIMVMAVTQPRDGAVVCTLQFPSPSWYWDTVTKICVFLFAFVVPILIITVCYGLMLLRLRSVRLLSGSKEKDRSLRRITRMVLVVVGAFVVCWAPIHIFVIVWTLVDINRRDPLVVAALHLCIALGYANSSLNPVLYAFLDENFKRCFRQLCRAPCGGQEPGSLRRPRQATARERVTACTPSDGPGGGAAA
Sequence of Mu-type opioid receptor (Homo sapiens, UniProt P35372) (P35372 whole entry): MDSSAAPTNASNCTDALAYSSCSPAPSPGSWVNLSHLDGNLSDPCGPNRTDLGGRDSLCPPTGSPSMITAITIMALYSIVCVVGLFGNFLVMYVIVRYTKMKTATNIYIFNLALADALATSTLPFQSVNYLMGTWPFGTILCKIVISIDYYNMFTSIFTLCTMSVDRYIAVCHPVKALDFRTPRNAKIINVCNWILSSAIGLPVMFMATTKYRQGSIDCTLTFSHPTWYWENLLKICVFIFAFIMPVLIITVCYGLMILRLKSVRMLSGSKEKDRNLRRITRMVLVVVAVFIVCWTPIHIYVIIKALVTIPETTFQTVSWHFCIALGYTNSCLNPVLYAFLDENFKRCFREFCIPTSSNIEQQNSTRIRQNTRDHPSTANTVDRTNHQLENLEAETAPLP

Compound | Ki [1] | Ki (Mu-type opioid receptor [2]) | Ratio Ki [3] | Ki (Mu-type opioid receptor [4]) | Ki [5] | Ki [6] | Activity (CHO-K1) | IC50 [7]
NCCCCCCNc1nc(/C=C/c2ccc(Cl)cc2)nc2ccccc12 | 383 nM | 180 nM | 0.47 |  |  |  |  | 
Cc1ccc2nc(NC(=O)c3ccc(Cl)cc3)nc(N[C@H]3CCCC[C@H]3NC(=N)N)c2c1 (single isomer, unassigned) | 140 nM |  |  | 270 nM | 4300 nM | 510 nM |  | 
Cc1cccc2nc(/C=C/c3ccc(Cl)cc3)nc(NCCCCCCN)c12 | 808 nM | 170 nM | 0.21 |  |  |  |  | 
Cc1ccc2nc(/C=C/c3ccc(Cl)cc3)nc(NCCCCN)c2c1 | 194 nM | 250 nM | 1.29 |  |  |  |  | 
Cc1ccc2nc(/C=C/c3ccc(Cl)cc3)nc(NCCCCNC(=N)N)c2c1 | 160 nM | 2300 nM | 14.4 |  |  |  |  | 
NCCCCCCNc1nc(/C=C/c2ccc(Cl)cc2)nc2ccc(Cl)cc12 | 294 nM | 380 nM | 1.29 |  |  |  |  | 
NCCCCCCNc1nc(/C=C/c2ccc(Cl)cc2)nc2cc3ccccc3cc12 | 133 nM | 410 nM | 3.08 |  |  |  |  | 
Cc1ccc2nc(NC(=O)c3ccc(Cl)cc3)nc(NC3CCCCC3NC(=N)N)c2c1 (racemic) | 2.1 nM |  |  | 310 nM | 4000 nM | 1200 nM |  | 
Cc1ccc2nc(/C=C/c3ccc(Cl)cc3)nc(N[C@H]3CCCC[C@@H]3N)c2c1 (racemic) | 538 nM | 180 nM | 0.33 |  |  |  |  | 
Cc1ccc2nc(/C=C/c3ccc(Cl)cc3)nc(NCCCCCCN)c2c1 | 232 nM | 120 nM | 0.51 |  |  |  |  | 
Cc1ccc2nc(/C=C/c3ccc(Cl)cc3)nc(N[C@H]3CCCC[C@H]3N)c2c1 (racemic) | 200 nM | 150 nM | 0.75 |  |  |  |  | 
Cc1ccc2nc(/C=C/c3ccc(Cl)cc3)nc(N[C@H]3CC[C@H](N)CC3)c2c1 | 795 nM | 300 nM | 0.37 |  |  |  |  | 
Cc1ccc2nc(/C=C/c3ccc(Cl)cc3)nc(N[C@H]3CC[C@@H](N)CC3)c2c1 | 162 nM | 410 nM | 2.53 |  |  |  |  | 
Cc1ccc2nc(/C=C/c3ccc(Cl)cc3)nc(N[C@H]3CC[C@@H](NC(=N)N)CC3)c2c1 | 152 nM | 60 nM | 0.39 |  |  |  |  | 
Cc1ccc2nc(NC(=O)c3ccc(Cl)cc3)nc(N[C@@H]3CCCC[C@@H]3NC(=N)N)c2c1 (single isomer, unassigned) | 1.4 nM |  |  | 330 nM | 3600 nM | 2400 nM | inactive | 17 nM
Cc1ccc2c(NCCCCCCN)nc(/C=C/c3ccc(Cl)cc3)nc2c1 | 420 nM | 200 nM | 0.48 |  |  |  |  | 
Cc1ccc2nc(/C=C/c3ccc(Cl)cc3)nc(NCCCCCCNC(=N)N)c2c1 | 89 nM | 300 nM | 3.37 |  |  |  |  | 
Cc1cccc2c(NCCCCCCN)nc(/C=C/c3ccc(Cl)cc3)nc12 | 653 nM | 930 nM | 1.42 |  |  |  |  | 
CC(C)(C)c1ccc2nc(/C=C/c3ccc(Cl)cc3)nc(NCCCCCCN)c2c1 | 292 nM | 380 nM | 1.3 |  |  |  |  | 
Cc1ccc2nc(/C=C/c3ccc(Cl)cc3)nc(NCCN)c2c1 | 972 nM | 240 nM | 0.25 |  |  |  |  | 
Cc1ccc2nc(/C=C/c3ccc(Cl)cc3)nc(N[C@H]3CCCC[C@H]3NC(=N)N)c2c1 (racemic) | 43 nM | 220 nM | 5.11 |  |  |  |  | 
